Bioassay records deposited in PubChem BioAssay by several laboratories.
Most compounds without a hit are left out; they make up all but 27% or so of the library.
Cav32 inh: blocks human Cav3.2 T-type calcium channel; B-score at 10 µM; 100,000 tested, 4% active; O95180; Cav3.2-expressing cells, Fluo-4 calcium fluorescence FDSS; hits give low values; AID 449739;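 active means single-dose well whose peak fluorescence ratio is a statistical outlier from its plate by either plate-standardised score or position-corrected B-score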
CYP2C19 activ: activators of human cytochrome P450 2C19; 96,000 tested, under 10 active; P33261; activation factor at 5 µM; recombinant CYP2C19, luciferin-H EGE luminescence; hits give high values; 0 = fully inhibited enzyme, 1 = untreated enzyme;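 active means activation factor of at least 2 at 5 µM in the primary screen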;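 further: 0 = wells with 2.5 mM tranylcypromine and 1 = vehicle-only wells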
Target sequence (P33261 whole entry, looked up): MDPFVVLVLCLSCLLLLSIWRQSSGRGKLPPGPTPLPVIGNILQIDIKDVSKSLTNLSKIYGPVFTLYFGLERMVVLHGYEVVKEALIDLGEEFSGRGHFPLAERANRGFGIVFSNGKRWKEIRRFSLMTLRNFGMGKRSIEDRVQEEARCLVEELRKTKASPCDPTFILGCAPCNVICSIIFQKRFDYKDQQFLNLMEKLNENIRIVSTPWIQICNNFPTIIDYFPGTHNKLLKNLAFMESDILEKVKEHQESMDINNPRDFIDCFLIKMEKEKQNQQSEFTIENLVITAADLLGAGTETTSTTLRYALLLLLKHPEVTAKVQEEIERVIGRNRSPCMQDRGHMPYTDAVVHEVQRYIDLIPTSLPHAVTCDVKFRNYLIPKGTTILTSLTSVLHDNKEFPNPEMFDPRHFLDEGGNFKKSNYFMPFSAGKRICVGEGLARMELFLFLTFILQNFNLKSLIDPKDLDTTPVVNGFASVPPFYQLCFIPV
CYP2C9 act: activators of human CYP2C9. activation factor at 5 µM. AID 1024. recombinant CYP2C9, luciferin-H conversion, luminescence; hits give high values; factor 1 = untreated enzyme, 0 = blocked. 96,000 tested, 1.4% active;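 active means activation factor of 2 or more for CYP2C9 at a 5 µM dose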;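 further: 0 = sulfaphenazole-blocked wells and 1 = vehicle-only wells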
HIV Rev-RRE inh: HIV Rev-RRE protein-RNA interaction inhibition | P05866 | Rev peptide-RRE RNA binding, FRET | inhibition, % at 8 µM | 97,000 tested, 0.79% active | AID 704;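 active means inhibition above the screen-wide mean plus 3 SD, cut at about 35% in these data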;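 further: 0% = median DMSO wells and 100% = median Neomycin B control wells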
Target sequence (P05866 whole entry, looked up): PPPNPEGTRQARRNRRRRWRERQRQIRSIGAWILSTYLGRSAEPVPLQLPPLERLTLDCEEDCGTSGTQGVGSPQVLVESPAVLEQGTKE
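Assay system: Rev peptide and RRE RNA, both fluorescently labelled; times: 5 min preincubation and 15 min binding, 25 °C; detection: FRET, ex 480 nm, em 540 and 671 nm; read-out basis: % inhibition from 671/540 nm acceptor-to-donor ratio, scaled between controls; benchmarks: DMSO low control, neomycin B high control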
CYP2C19 inhib: human CYP2C19 inhibition; P33261; CYP2C19 Supersomes, luciferin-H EGE luminescence, 30 min; inhibition, % at 5 µM; 96,000 tested, 21% active;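 active means CYP2C19 inhibition above a set limit at 5 µM in the primary screen, cut at about 50% in these data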;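 further: plate controls were negative control wells for no effect and 2.5 mM tranylcypromine positive control for full effect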
CYP2C9 inh: blocks human cytochrome P450 2C9 | 96,000 tested, 20% active | inhibition, % at 5 µM | CYP2C9 Supersomes, luciferin-H conversion, luminescence;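 active means blocking of liver enzyme CYP2C9 beyond about 50% at 5 µM, limit read from the data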
* marks the source's active call; other numbers are inactive results; x = no result shown; [ ] = another dose, or the depositor's remark.

SMILES	Cav32 inh	CYP2C19 activ	CYP2C9 act	HIV Rev-RRE inh	CYP2C19 inhib	CYP2C9 inh
CCN(CC)C(=O)c1sc(NC(=O)c2ccoc2C)c(C(=O)OC)c1C	-0.56	0.9	0.7	x	14	31
CCOC(=O)CSc1cc(=O)n(C)c2cc(Cl)ccc12	x	0.4	0.5	10	64*	51*
COCCNC(=O)c1ccc(C)c(S(=O)(=O)Nc2ccc(C)cc2)c1	2.3	0.6	0.6	-5	36	38
CCOC(=O)CSc1nc2ccccc2c(=O)n1NC(=O)c1ccccc1	0.73	1	0.3	5	2	67*
CC(=O)c1cc2c(cc1NC(=O)C1CC1)OCO2	0.74	x	x	0	x	x
CCCc1ccc(-c2cc(C(=O)NN3CCOCC3)c3ccccc3n2)cc1	0.24	0.6	0.1	9	39	87*
CCCCCC(=O)N1CC2(CC(c3cccc(NC(=O)CC)c3)=NO2)C[C@H]1C(N)=O (some centres not stated)	0.3	x	x	x	x	x
c1ccc(Cc2cc(-c3ccccc3)on2)cc1	-2	x	x	9	x	x
C=CCn1cc(C(=O)NCC2CCCO2)c(=O)c2cc(S(=O)(=O)N3CCCCCC3)ccc21 (configuration not stated)	0.36	0.9	0.5	10	7	55*
CC(C(=O)Nc1cccnc1)N1C(=O)C2C3C=CC(C3)C2C1=O (configuration not stated)	1.1	1	1	2	4	0
Cc1nc2c3cc(Cl)ccc3n(CCN3CCCCC3)c2s1	-0.91	0.6	0.7	10	45	28
C=CCn1c(SCC(=O)NC(=O)NCc2ccco2)nc2sc(CC)cc2c1=O	-0.024	0.6	0.3	x	38	71*
O=C(NNC(=S)NC(=O)C12CC3CC(CC(C3)C1)C2)c1ccncc1	-4.3*	0.3	0.1	3	67*	94*
CCc1c(C)sc(NC(=O)Cn2nc(C(F)(F)F)c3c2CCCC3)c1C#N	-0.9	0.8	0.8	9	22	24
CC(C)OC(=O)CN1C(=O)S/C(=C/c2ccc(N3CCCCC3)o2)C1=O	-3.4	0.8	0.9	136*[fluorescence artefact?]	22	9
CC1(C)C(=O)NCCN1C(=O)CCC(=O)O	0.36	x	x	2	x	x
Cc1ccc(CC(=O)Nc2cccc(C)n2)cc1	-0.88	0.3	0.8	3	74*	23
COC(=O)CN(c1cc(C(F)(F)F)ccc1Cl)S(C)(=O)=O	-0.057	0.4	1	6	56*	2
Cc1cccc(N2CCN(C(=O)C3CCCN(S(=O)(=O)c4c(C)noc4C)C3)CC2)c1C (configuration not stated)	-2.9	x	x	6	x	x
CC(C)CC(C(=O)NCc1ccccn1)N1C(=O)c2ccccc2C1=O (configuration not stated)	0.11	0.3	0.9	2	71*	14
CC(=O)Nc1ccc(Oc2cc(C#N)c(C#N)cc2N2CCOCC2)cc1	-1.1	0.6	0.5	6	42	53*
Cc1cc(Cl)cc(C)c1OCCCCN1CCOCC1	-0.0097	0.5	1	13	54*	0
CN1C(=O)CC(N2CCN(CC(=O)N3CCCC3)CC2)C1=O (configuration not stated)	0.87	1	1	6	0	-2
CCOc1ccc(S(=O)(=O)NCc2cccs2)cc1	0.17	0.5	0.6	5	47	42
CCOC(=O)c1c(NC(=O)C(C)NCc2ccco2)sc2c1CCC(C)C2 (configuration not stated)	-0.97	0.8	0.6	-3	25	37
SMILES	Cav32 inh	CYP2C19 activ	CYP2C9 act	HIV Rev-RRE inh	CYP2C19 inhib	CYP2C9 inh
CCCn1nc(CC(=O)OCC)c2ccccc2c1=O	-0.16	0.8	0.8	0	17	23
c1ccc2c(CSc3nnc(-c4ccncc4)o3)cccc2c1	-0.89	0	0.1	7	96*	91*
CC(=O)Nc1nc2n(n1)C(c1ccc(F)cc1)C=C(c1ccccc1)N2 (configuration not stated)	-0.52	0.9	0.9	56*	12	7
O=S(c1ccc2ccccc2c1)c1cnns1 (configuration not stated)	0.81	0.3	1	8	75*	-3
O=C(CSc1nnc(-c2ccco2)o1)NC(=O)C1COc2ccccc2O1 (configuration not stated)	-0.019	0.4	1.9	x	61*	-90
COc1cc(NS(=O)(=O)c2ccc(NC(=S)NC(=O)CC(C)C)cc2)nc(OC)n1	-0.54	x	x	4	x	x
O=C(NCc1ccc2c(c1)OCO2)c1cccc(N2CCCC2=O)c1	0.19	0.3	0.4	-2	69*	61*
CCCCc1nc(NCCNC(=O)c2ccco2)c(C#N)c2c1CSC(C)(C)C2	-5.8*	0.3	0.1	2	68*	93*
CCNc1nnc(-c2ccncc2)s1	-0.29	0.3	0.8	2	71*	23
COc1ccc(/C=N/c2oc(-c3ccccc3)cc2C#N)cc1OC	0.56	0.5	0.6	9	54*	38
O=S(=O)(Nc1nc2ccccc2[nH]1)c1ccc(Cl)cc1	-0.93	0.4	0.9	1	58*	6
N#CCCN/N=C(\Cc1nc2ccccc2[nH]1)c1ccccc1	-0.17	0.8	0.8	28	16	23
Cc1ccnc(-n2c(CCN3C(=O)c4ccccc4C3=O)nc3ccccc3c2=O)c1	0.16	0.4	0.3	3	60*	69*
COc1ccc(-c2nc(C#N)c(NCc3ccc(C)cc3)o2)cc1OC	-0.29	0.9	0.5	3	15	53*
COc1ccc(NC(=O)CC2C(=O)N(c3cccc(C)c3)C(=O)N2C2CCCCC2)cc1 (configuration not stated)	-0.47	0.4	0.5	6	56*	47
CCOC(=O)N1CCN(C(=O)CSc2nc3c(cnn3-c3ccccc3)c(=O)[nH]2)CC1	1.5	0.8	0.3	7	22	67*
COc1ccc(Cl)cc1NC(=O)CSc1nnc(Cn2c(=O)sc3ccccc32)n1C	-0.34	x	x	x	x	x
Cc1cc(NC(=O)COC(=O)CCC(=O)c2ccc(F)cc2)no1	0.41	0.9	0.8	-1	8	16
Cc1cc(C)c2c(CN3CCN(C/C=C/c4ccccc4)CC3)cc(=O)oc2c1	-0.079	0.5	0.3	10	51*	69*
COCCCn1c(SCC(=O)OC2CCCCC2)nnc1-c1cccs1	-0.82	0.2	1.7	6	85*	-73
CCN(C(=O)c1cccc(F)c1)c1ccccc1C	-0.37	0.2	0.4	1	83*	61*
Cc1nnc(SCC(=O)n2c3c(c4ccccc42)CCCC3)s1	-0.59	0.7	1.3	5	34	-31
